Measurements gathered from unrelated publications.
Lines come from different studies, so protocols differ.
Target: Serine/threonine-protein kinase PLK1 (PLK1, Homo sapiens, UniProt P53350)

| SMILES | test | setting | remaining binding |
| --- | --- | --- | --- |
| COc1cnc(Nc2cccc(S(N)(=O)=O)c2)nc1N1CCN(c2ccccc2)C(=O)C1 | binding, competition with immobilised ligand | 1 µM | 80% |
| Nc1ncc2c(n1)-c1c([nH]c3ccc(C#CC4CC4)cc13)CCCC2 | binding, competition with immobilised ligand | 1 µM | 68% |
| O=C(NCCCN1CCOCC1)c1ccc(Nc2nccc(-c3cc4ccccc4s3)n2)cc1 | binding, competition with immobilised ligand | 1 µM | 77% |
| CC1=C(C#N)C(c2ccc3c(c2)c(NC(=O)c2ccccc2C)nn3C)C(C#N)=C(C)N1 | cell-free assay, competition with immobilised ligand | 1 µM | 85% |
| F[C@@H]1CCN(c2nccc(-c3cnn4ncccc34)n2)C1 | binding | 1 µM | 100% |
| CC(C)(C)c1ccc(-c2nc(CBr)nn2-c2cccc(O)c2)cc1 | cell-free assay, competition with immobilised ligand | 10 µM | 84% |
| C[C@H](c1cccc(C#N)c1)n1cc(Cl)cc(C(N)=O)c1=N | cell-free assay, competition with immobilised ligand | 1 µM | 89% |
| c1cnn2ncc(-c3ccnc(N4CCC45COC5)n3)c2c1 | binding | 1 µM | 72% |
| C=CC(=O)N1CCC(C(=O)NCC(=O)N2CCN(c3nc(-c4cnc(N)nc4C(F)F)nc(N4CCOCC4)n3)CC2)CC1 | binding, competition with immobilised ligand | 1 µM | 99% |
| CN(C)c1nccc(-c2cnn3ncccc23)n1 | binding | 1 µM | 56% |
| CS(=O)(=O)NCC[C@H](NC(=O)c1cncc2c1cnn2-c1ccc(F)cc1)c1ccnc(S(C)(=O)=O)c1 | cell-free assay, competition with immobilised ligand | 1 µM | 100% |
| O=C(NCC1CCOCC1)c1n[nH]cc1NC(=O)c1c(F)cccc1F | binding, competition with immobilised ligand | 1 µM | 90% |
| CCN1CCN(Cc2ccc(C(=O)Nc3ccc(C)c(Oc4ccc5c(c4)CC(=O)N5)c3)cc2C(F)(F)F)CC1 | binding, competition with immobilised ligand | 1 µM | 100% |
| C[C@H]1CCN(c2nccc(-c3cnn4ncccc34)n2)C1 | binding | 1 µM | 100% |
| O=C(c1ccc(Nc2ncc(Cl)c(-c3cc4ccccc4s3)n2)cc1)N1CCC(N2CCCC2)CC1 | binding, competition with immobilised ligand | 1 µM | 57% |
| CNC(=O)[C@@H]1CC[C@@H](n2c(-c3ccc4cnccc4c3)nc3ccc(C(=O)NCc4cccc(C(N)=O)c4)cc32)C1 | binding, competition with immobilised ligand | 1 µM | 100% |
| Cc1c(C(=O)O)cc(-c2ccc(C3CCNCC3)cc2)c2ccc(-c3ccc(C(F)(F)F)cc3)cc12 | binding, competition with immobilised ligand | 1 µM | 94% |
| COc1ncc2cc3ccccc3nc2c1C#N | cell-free assay, competition with immobilised ligand | 5 µM | 73% |
| Cc1cnc(Nc2ccc(C(=O)N3CCC(N4CCCC4)CC3)cc2)nc1-c1cc2ccccc2s1 | binding, competition with immobilised ligand | 1 µM | 37% |
| NS(=O)(=O)c1cc(NC(=O)Cc2ccccc2)ccc1Oc1cccc(Cl)c1 | cell-free assay, competition with immobilised ligand | 1 µM | 73% |
| N[C@@H]1CCN(c2nccc(-c3cnn4ncccc34)n2)C1 | binding | 1 µM | 100% |
| O=C(NCc1ncc(C(F)(F)F)cc1Cl)c1ccc2c(c1)C1(CCS(=O)(=O)CC1)[C@H](C1CC1)N2S(=O)(=O)c1ccc(F)cc1 | cell-free assay, competition with immobilised ligand | 1 µM | 86% |
| CN(CCCC(F)(F)F)c1nccc(-c2cnn3ncccc23)n1 | binding | 1 µM | 84% |
| c1ccc(N2CCN(Cc3nc4ccccc4[nH]3)CC2)nc1 | binding, competition with immobilised ligand | 1 µM | 100% |
| C[C@@H]1CN(c2ccc3ncc(-c4ccc5[nH]nc(C6CC6)c5c4)n3n2)C[C@H](C)O1 | binding, competition with immobilised ligand | 50 nM | 97% |
| COc1cc(C(=O)N2CCC(N3CCN(C)CC3)CC2)ccc1Nc1ncc2c(n1)N(C)c1ccccc1C(=O)N2C | binding, competition with immobilised ligand | 10 µM | 0.7% |
